Results from ChEMBL document CHEMBL1145471, “Small molecule regulators of autophagy identified by an image-based high-throughput screen” (Proc Natl Acad Sci U S A, 2007).

Experiments:
Assay type in all cases: functional
[1] = tested on: H4; test: Increase in long-lived protein degradation in human H4 cells after 4 hrs relative to control; set-up: concentration or dose not given beside the values
[2] = tested on: H4; test: Decrease in FYVE-RFP+ vesicle intensity per cell in human H4 cells after 2 hrs relative to control; set-up: concentration or dose not given beside the values
Procedure, shortened: (§1)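 H4 cells stably expressing FYVE-RFP (H4-FYVE), grown in DMEM with 10% FBS, penicillin/streptomycin and 2 mM L-glutamine at 37°C, 5% CO2, seeded in 96-well plates and exposed to compound. Fixed in 4% paraformaldehyde, nuclei stained with 3 μg/ml DAPI, FYVE-RFP+ vesicles quantified by high-throughput fluorescence microscopy against DMSO control. Triplicate wells, mean ± SD.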

[3] = tested on: H4; test: Increase in light chain 3-GFP+ autophagosome vesicle intensity per cell in human H4 cells at 9.0 uM after 24 hrs by high throughput fluorescence microscopy relative to control
Procedure, shortened: (§2)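 H4 cells stably expressing LC3-GFP were grown in DMEM with 10% FBS and 2 mM L-glutamine at 37°C, 5% CO2. They were exposed to each compound for 24 h, with DMSO as negative and rapamycin as positive control. Cells were then fixed in 4% paraformaldehyde and stained with 3 μg/ml DAPI. High-throughput fluorescence imaging scored LC3-GFP spot number, size and intensity, expressed relative to DMSO. Mean ± SD of triplicates; experiments repeated three times.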

[4] = tested on: H4; test: Decrease in FYVE-RFP+ vesicle intensity per cell in human H4 cells after 8 hrs relative to control; set-up: concentration or dose not given beside the values; procedure, shortened: as §1
[5] = tested on: H4; test: Increase in long-lived protein degradation in human H4 cells after 24 hrs relative to control; set-up: concentration or dose not given beside the values
[6] = tested on: H4; test: Induction of light chain 3-GFP level in human H4 cells at 9.0 uM after 24 hrs by high throughput fluorescence microscopy relative to control
Procedure, shortened: (§3)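 H4 cells stably expressing LC3-GFP, grown in DMEM with 10% FBS, penicillin/streptomycin and 2 mM L-glutamine at 37°C, 5% CO2. Cells were seeded in 96-well plates and exposed to library compounds at 3–12 μM for 24 h, then fixed in 4% paraformaldehyde and stained with 3 μg/ml DAPI. LC3-GFP spot number, size and intensity were measured by high-throughput fluorescence microscopy and expressed relative to DMSO. Triplicates, mean ± SD.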

[7] = tested on: H4; test: Increase in light chain 3-GFP+ autophagosome vesicle number per cell in human H4 cells at 9.0 uM after 24 hrs by high throughput fluorescence microscopy relative to control; procedure, shortened: as §3
[8] = tested on: H4; test: Increase in long-lived protein degradation in human H4 cells after 2 hrs relative to control; set-up: concentration or dose not given beside the values
[9] = tested on: H4; test: Increase in long-lived protein degradation in human H4 cells after 1 hr relative to control; set-up: concentration or dose not given beside the values
[10] = tested on: H4; test: Increase in light chain 3-GFP+ autophagosome vesicle area per cell in human H4 cells at 9.0 uM after 24 hrs by high throughput fluorescence microscopy relative to control
Procedure, shortened: (§4)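 H4 cells stably expressing LC3-GFP, seeded in 96-well plates and exposed to compound for 24 h; screening concentrations were 3–12 μM, with rapamycin 0.22 μM and bafilomycin A1 0.40 μM. Cells fixed in 4% paraformaldehyde and stained with 3 μg/ml DAPI. Number, size and intensity of LC3-GFP spots measured by high-throughput fluorescence microscopy and expressed as percent of DMSO-treated wells. Rapamycin was the positive control. Triplicate wells, mean ± SD; experiments repeated three times.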

[11] = tested on: H4; test: Decrease in FYVE-RFP+ vesicle intensity per cell in human H4 cells after 4 hrs relative to control; set-up: concentration or dose not given beside the values; procedure, shortened: as §1
[12] = tested on: H4; test: Increase in light chain 3-GFP+ autophagosome vesicle area per cell in human H4 cells at 5.0 uM after 24 hrs by high throughput fluorescence microscopy relative to control; procedure, shortened: as §4
[13] = tested on: H4; test: Increase in light chain 3-GFP+ autophagosome vesicle number per cell in human H4 cells at 5.0 uM after 24 hrs by high throughput fluorescence microscopy relative to control; procedure, shortened: as §2
[14] = tested on: H4; test: Induction of light chain 3-GFP level in human H4 cells at 5.0 uM after 24 hrs by high throughput fluorescence microscopy relative to control
Procedure, shortened: (§5)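 H4 cells stably expressing LC3-GFP, kept in DMEM/10% FBS at 37°C, 5% CO2, were seeded in 96-well plates and exposed to compound for 24 h. Cells were then fixed in 4% paraformaldehyde and stained with 3 μg/ml DAPI. Automated fluorescence microscopy scored the number, size and intensity of LC3-GFP spots. Values are percent of DMSO wells, in triplicate, mean ± SD. Rapamycin served as positive control.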

[15] = tested on: H4; test: Increase in light chain 3-GFP+ autophagosome vesicle intensity per cell in human H4 cells at 5.0 uM after 24 hrs by high throughput fluorescence microscopy relative to control; procedure, shortened: as §2
[16] = tested on: H4; test: Increase in light chain 3-GFP+ autophagosome vesicle number per cell in human H4 cells at 7.4 uM after 24 hrs by high throughput fluorescence microscopy relative to control; procedure, shortened: as §5
[17] = tested on: H4; test: Induction of light chain 3-GFP level in human H4 cells at 7.4 uM after 24 hrs by high throughput fluorescence microscopy relative to control; procedure, shortened: as §5
[18] = tested on: H4; test: Increase in light chain 3-GFP+ autophagosome vesicle intensity per cell in human H4 cells at 7.4 uM after 24 hrs by high throughput fluorescence microscopy relative to control
Procedure, shortened: (§6)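 H4 cells stably expressing LC3-GFP, seeded in 96-well plates and exposed to compound for 24 h; fixed in 4% paraformaldehyde, nuclei stained with 3 μg/ml DAPI. Automated fluorescence microscopy scored number, size and intensity of LC3-GFP spots; values expressed relative to DMSO-treated wells, rapamycin positive control. Triplicate wells, mean ± SD; experiments repeated three times.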

[19] = tested on: H4; test: Increase in light chain 3-GFP+ autophagosome vesicle area per cell in human H4 cells at 7.4 uM after 24 hrs by high throughput fluorescence microscopy relative to control; procedure, shortened: as §6
[20] = tested on: H4; test: Increase in light chain 3-GFP+ autophagosome vesicle area per cell in human H4 cells at 7.6 uM after 24 hrs by high throughput fluorescence microscopy relative to control; procedure, shortened: as §4
[21] = tested on: H4; test: Increase in light chain 3-GFP+ autophagosome vesicle intensity per cell in human H4 cells at 7.6 uM after 24 hrs by high throughput fluorescence microscopy relative to control; procedure, shortened: as §2
[22] = tested on: H4; test: Increase in light chain 3-GFP+ autophagosome vesicle number per cell in human H4 cells at 7.6 uM after 24 hrs by high throughput fluorescence microscopy relative to control; procedure, shortened: as §2
[23] = tested on: H4; test: Induction of light chain 3-GFP level in human H4 cells at 7.6 uM after 24 hrs by high throughput fluorescence microscopy relative to control; procedure, shortened: as §3

Row | Compound | Activity [1] | Activity [2] | Activity [4] | Activity [5] | Activity [8] | Activity [9] | Activity [11] | further results
1 | O=C(Nc1ccccc1)c1cc([N+](=O)[O-])ccc1Cl | 93.22% | 40.32% | 29.9% | 89.29% | 87.58% | 106.33% | 44.5% | Activity [3]: 166.91%; Activity [6]: 105.38%; Activity [7]: 128.11%; Activity [10]: 137.98%
2 | OCCN(CCO)c1nc(N2CCCCC2)c2nc(N(CCO)CCO)nc(N3CCCCC3)c2n1 [DIPYRIDAMOLE] | 81.07% | 32.22% | 32.54% | 79.08% | 79.22% | 82.64% | 30.25% | Activity [12]: 199.02%; Activity [13]: 170.2%; Activity [14]: 158.96%; Activity [15]: 213.63%
3 | CC(=O)C1=C(O)[C@@H]2[C@H]3c4c[nH]c5cccc(c45)C[C@H]3C(C)(C)N2C1=O [CYCLOPIAZONIC ACID] | 96.45% | 41.44% | 33.06% | 96.32% | 97.66% | 103.58% | 30.54% | Activity [16]: 162.66%; Activity [17]: 112.62%; Activity [18]: 186.44%; Activity [19]: 178.53%
4 | Oc1ccc(-c2nc(-c3ccc(F)cc3)c(-c3ccncc3)[nH]2)cc1 [SB-202190] | – | – | – | – | – | – | – | Activity [20]: 160.87%; Activity [21]: 169.71%; Activity [22]: 151.97%; Activity [23]: 91.14%
